Measured values reported in ChEMBL document CHEMBL1139690, “Comparison between two classes of selective EP(3) antagonists and their biological activities” (Bioorg Med Chem Lett, 2006).

Tests used:
[1] = molecular target: T1, Prostaglandin E2 receptor EP3 subtype (Homo sapiens, UniProt P43115); assay: Binding affinity to EP3 receptor in presence of HSA
T1 sequence (P43115 whole entry): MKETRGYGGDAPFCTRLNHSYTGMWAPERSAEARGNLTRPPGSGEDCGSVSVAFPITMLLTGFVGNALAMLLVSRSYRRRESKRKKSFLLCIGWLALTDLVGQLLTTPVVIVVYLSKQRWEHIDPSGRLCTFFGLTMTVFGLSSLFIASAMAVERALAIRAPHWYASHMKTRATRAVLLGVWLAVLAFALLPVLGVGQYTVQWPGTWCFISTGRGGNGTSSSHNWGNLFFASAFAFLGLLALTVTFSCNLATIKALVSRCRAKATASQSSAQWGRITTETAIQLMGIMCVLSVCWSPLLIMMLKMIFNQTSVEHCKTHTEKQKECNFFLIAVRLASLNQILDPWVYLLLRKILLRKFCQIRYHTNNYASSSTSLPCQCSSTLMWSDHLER

Thromboxane A2 receptor = molecular target: T2, Thromboxane A2 receptor (Homo sapiens, UniProt P21731); assay: Binding affinity to TP receptor
T2 sequence (P21731 whole entry): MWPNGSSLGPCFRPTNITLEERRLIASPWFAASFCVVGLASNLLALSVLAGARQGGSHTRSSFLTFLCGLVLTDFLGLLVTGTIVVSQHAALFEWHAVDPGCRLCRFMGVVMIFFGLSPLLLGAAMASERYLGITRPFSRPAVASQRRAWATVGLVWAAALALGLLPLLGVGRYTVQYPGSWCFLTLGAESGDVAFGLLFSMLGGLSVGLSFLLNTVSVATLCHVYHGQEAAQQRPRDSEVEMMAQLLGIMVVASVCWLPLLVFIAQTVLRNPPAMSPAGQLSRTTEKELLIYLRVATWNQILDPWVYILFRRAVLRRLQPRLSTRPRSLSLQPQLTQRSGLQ

[2] = molecular target: Prostaglandin E2 receptor EP2 subtype (Homo sapiens, UniProt P43116); assay: Binding affinity to EP2 receptor
Rattus norvegicus [3] = assay: Concentration in carrageenan-induced hyperalgesic rat at 5 mg/kg, po, 1 hr postdose; type: functional
[4] = Half life in Sprague-Dawley rat at 10 mg/kg, po and 5 mg/kg, iv; type: ADME, organism-based; conditions: in vivo
Prostacyclin receptor = Prostacyclin receptor (Homo sapiens, UniProt P43119); assay: Binding affinity to IP receptor
[5] = molecular target: Prostaglandin F2-alpha receptor (Homo sapiens, UniProt P43088); assay: Binding affinity to FP receptor
[6] = Cmax in Sprague-Dawley rat at 10 mg/kg, po and 5 mg/kg, iv after 30 mins; type: ADME, organism-based; conditions: in vivo
Rattus norvegicus [7] = assay: Antiinflammatory activity against carrageenan-induced paw edema in po dosed rat; type: functional
Rattus norvegicus [8] = assay: Effect on carrageenan-induced paw hyperalgesia in po dosed rat; type: functional
[9] = molecular target: T1, Prostaglandin E2 receptor EP3 subtype; assay: Binding affinity to EP3 receptor
[10] = Clearance in Sprague-Dawley rat at 10 mg/kg, po and 5 mg/kg, iv; type: ADME, organism-based; conditions: in vivo
[11] = Bioavailability in Sprague-Dawley rat at 10 mg/kg, po and 5 mg/kg, iv; type: ADME, organism-based; conditions: in vivo
[12] = molecular target: Prostaglandin E2 receptor EP4 subtype (Homo sapiens, UniProt P35408); assay: Binding affinity to EP4 receptor
[13] = molecular target: T3, Prostaglandin E2 receptor EP1 subtype (Homo sapiens, UniProt P34995); assay: Binding affinity to EP1 receptor
T3 sequence (P34995 whole entry): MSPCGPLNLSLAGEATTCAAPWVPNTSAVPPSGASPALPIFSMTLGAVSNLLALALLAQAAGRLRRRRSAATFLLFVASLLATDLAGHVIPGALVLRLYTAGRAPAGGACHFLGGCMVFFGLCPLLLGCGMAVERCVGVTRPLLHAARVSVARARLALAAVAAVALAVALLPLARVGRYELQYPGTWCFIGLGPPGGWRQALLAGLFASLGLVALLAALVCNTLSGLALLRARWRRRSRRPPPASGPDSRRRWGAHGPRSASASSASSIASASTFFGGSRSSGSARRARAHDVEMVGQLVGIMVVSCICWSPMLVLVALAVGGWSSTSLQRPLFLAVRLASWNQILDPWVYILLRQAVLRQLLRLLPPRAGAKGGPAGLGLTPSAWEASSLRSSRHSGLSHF

[14] = molecular target: T4, Prostaglandin D2 receptor (Homo sapiens, UniProt Q13258); assay: Binding affinity to DP receptor
T4 sequence (Q13258 whole entry): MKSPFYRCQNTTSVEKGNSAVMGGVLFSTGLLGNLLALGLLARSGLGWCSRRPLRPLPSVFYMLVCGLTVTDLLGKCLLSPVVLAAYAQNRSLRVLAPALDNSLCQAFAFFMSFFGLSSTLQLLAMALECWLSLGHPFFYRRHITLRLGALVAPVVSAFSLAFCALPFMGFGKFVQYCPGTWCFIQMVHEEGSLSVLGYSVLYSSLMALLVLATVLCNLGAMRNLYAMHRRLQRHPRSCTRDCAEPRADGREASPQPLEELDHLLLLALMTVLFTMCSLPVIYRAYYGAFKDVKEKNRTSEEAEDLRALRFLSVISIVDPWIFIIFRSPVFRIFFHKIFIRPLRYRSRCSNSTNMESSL

[15] = Cmax in Sprague-Dawley rat at 10 mg/kg, po and 5 mg/kg, iv after 1 hr; type: ADME, organism-based; conditions: in vivo
[16] = Metabolism in human hepatocytes; type: ADME, cell-based, Hepatocyte; conditions: read-out: Activity
Rattus norvegicus [17] = assay: Concentration in carrageenan-induced hyperalgesic rat at 10 mg/kg, po, 1 hr postdose; type: functional
Method in brief: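 Young 100 g rats from the hyperalgesia model given 10 mg/kg po in 0.5% methocel as sodium salts; plasma concentration measured 1 h post-dosing, at the time hyperalgesia was assessed.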

[18] = Stability in rat hepatocytes after 3 hrs; type: ADME, cell-based, Hepatocyte; conditions: read-out: Stability
Method in brief: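 Incubation with rat hepatocytes for 3 h; percentage of parent compound recovered intact.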

[19] = molecular target: T5, Prostaglandin E2 receptor EP3 subtype (Homo sapiens) (UniProt P43115); assay: Antagonistic activity at EP3 receptor assessed as inhibition of cAMP production in HEK EBNA cells; type: functional, cell-based; conditions: HEK293-EBNA, filed as antagonist
T5 sequence (whole entry): T1 sequence (P43115 whole entry)

Prostaglandin E2 receptor EP2 subtype, sequence (P43116 whole entry): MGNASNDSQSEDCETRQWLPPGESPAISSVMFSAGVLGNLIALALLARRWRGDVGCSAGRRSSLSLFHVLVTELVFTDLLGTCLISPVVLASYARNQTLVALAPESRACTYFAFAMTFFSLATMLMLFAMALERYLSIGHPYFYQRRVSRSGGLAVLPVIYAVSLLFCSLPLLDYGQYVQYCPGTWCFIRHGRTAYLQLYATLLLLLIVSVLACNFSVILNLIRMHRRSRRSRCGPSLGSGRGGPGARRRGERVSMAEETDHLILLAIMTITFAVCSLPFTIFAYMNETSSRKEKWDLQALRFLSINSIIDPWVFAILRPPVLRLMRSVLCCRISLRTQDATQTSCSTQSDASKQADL
Prostaglandin E2 receptor EP4 subtype, sequence (P35408 whole entry): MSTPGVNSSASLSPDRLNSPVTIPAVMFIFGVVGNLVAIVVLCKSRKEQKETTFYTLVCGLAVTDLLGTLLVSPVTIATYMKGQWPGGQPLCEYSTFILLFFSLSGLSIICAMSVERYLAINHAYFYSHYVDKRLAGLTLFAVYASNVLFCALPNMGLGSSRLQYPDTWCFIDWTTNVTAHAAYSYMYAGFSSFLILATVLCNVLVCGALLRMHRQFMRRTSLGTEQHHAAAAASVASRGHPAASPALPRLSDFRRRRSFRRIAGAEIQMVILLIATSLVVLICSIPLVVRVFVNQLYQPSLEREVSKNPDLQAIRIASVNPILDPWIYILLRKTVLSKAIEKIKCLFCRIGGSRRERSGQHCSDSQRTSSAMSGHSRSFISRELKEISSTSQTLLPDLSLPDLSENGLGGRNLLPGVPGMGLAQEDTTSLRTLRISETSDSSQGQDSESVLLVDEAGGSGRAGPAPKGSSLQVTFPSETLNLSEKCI
Prostacyclin receptor, sequence (P43119 whole entry): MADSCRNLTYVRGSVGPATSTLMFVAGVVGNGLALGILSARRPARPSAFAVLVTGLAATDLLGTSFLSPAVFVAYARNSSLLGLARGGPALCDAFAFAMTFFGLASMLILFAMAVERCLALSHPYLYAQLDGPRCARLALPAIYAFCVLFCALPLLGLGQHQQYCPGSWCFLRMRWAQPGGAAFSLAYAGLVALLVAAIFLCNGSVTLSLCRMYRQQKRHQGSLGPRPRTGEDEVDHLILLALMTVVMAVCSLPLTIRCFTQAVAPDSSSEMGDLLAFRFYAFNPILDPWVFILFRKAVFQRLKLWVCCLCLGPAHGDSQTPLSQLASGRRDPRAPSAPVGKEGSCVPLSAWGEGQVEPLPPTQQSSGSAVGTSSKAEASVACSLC
Prostaglandin F2-alpha receptor, sequence (P43088 whole entry): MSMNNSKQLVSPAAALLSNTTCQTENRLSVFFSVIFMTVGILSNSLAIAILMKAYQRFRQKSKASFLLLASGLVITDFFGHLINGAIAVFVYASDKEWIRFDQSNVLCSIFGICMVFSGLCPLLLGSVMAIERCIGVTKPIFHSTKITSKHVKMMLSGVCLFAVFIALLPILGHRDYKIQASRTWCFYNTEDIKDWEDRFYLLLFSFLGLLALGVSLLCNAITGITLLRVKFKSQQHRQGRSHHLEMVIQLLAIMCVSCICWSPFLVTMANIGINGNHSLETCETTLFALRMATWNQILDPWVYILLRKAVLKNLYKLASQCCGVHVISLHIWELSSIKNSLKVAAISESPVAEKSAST

SMILES | Ki [1] | Ki (Thromboxane A2 receptor) [µM] | Ki [2] [µM] | half-life [4] [h] | Ki (Prostacyclin receptor) [µM] | Ki [5] [µM] | ED50 (Rattus norvegicus [7]) [mg/kg] | ED50 (Rattus norvegicus [8]) [mg/kg] | Ki [9] | clearance [10] [mL/min] | bioavailability [11] [%] | Ki [12] | Ki [13] [µM] | Ki [14] | also measured
O=C(O)/C=C/c1ccccc1Cc1ccc2cc(OCc3ccccc3)ccc2c1 | 0.046 µM (antagonist) | > 0.5 | > 40 | 3 | > 0.5 | > 0.5 | > 10 | 4.6 | 0.0032 µM (antagonist) | 3.1 | 59 | > 15 µM | > 100 | 0.082 µM (antagonist) | Activity (Rattus norvegicus [3]): 11 µM; Cmax [6]: 28 µM
COc1ccc(Br)cc1S(=O)(=O)NC(=O)/C=C/c1ccccc1Cc1ccc2ccccc2c1 | 0.0069 µM (antagonist) | > 0.5 | > 50 | 4 | > 0.5 | > 0.5 | 3.3 | 3.3 | 0.0006 µM (antagonist) | 1 | 72 | 0.89 µM (antagonist) | 39 | > 0.5 µM | Cmax [15]: 50 µM; metabolised [16]: 36%; Activity (Rattus norvegicus [17]): 32 µM; remaining at 3 h [18]: 30%; Kb [19]: 0.0006 µM
